In brackets after ≈: the same amount, converted by molar mass.

For experiment [1], the system named is Nucleic Acid. Put plainly: Inhibition of SV40 DNA replication at 40 uM. The class given is nucleic-acid assay. The note with it: Betapolyomavirus macacae. The method, boiled down:
(§1)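 Cell-free SV40 origin (pUC) plasmid replication in 40 mM creatine phosphate-di-Tris pH 7.7 with creatine kinase, 7 mM MgCl2, 0.5 mM DTT, 4 mM ATP, 200 µM UTP/GTP/CTP, 100 µM dATP/dGTP/dCTP, 25 µM [3H]dTTP, 0.6 µg SV40 T-Ag and replication proteins. Incubation 90 min at 37 °C; acid-insoluble radioactivity counted. Products checked with [α-32P]dATP on agarose gel.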

A further experiment concerns SK-OV-3. As to the kind of experiment: Cytotoxicity against human SKOV3 cells. The class given is functional. The settings on record: read-out: ED50 (the source's name).
Experiment [2] deals with Nucleic Acid. As to the kind of experiment: Inhibition of SV40 DNA replication at 20 uM. The class given is nucleic-acid assay. The note with it: Betapolyomavirus macacae. The method, boiled down:
as §1

Another experiment deals with A549. As to the kind of experiment: Cytotoxicity against human A549 cells. The class given is functional. The settings on record: read-out: ED50 (the source's name).
In the next experiment the test system is HCT-15. As to the kind of experiment: Cytotoxicity against human HCT15 cells. The class given is functional. The settings on record: read-out: ED50 (the source's name).
Another experiment relates to XF498. As to the kind of experiment: Cytotoxicity against human XF498 cells. The class given is functional. The settings on record: read-out: ED50 (the source's name).
A further experiment relates to SK-MEL-2. As to the kind of experiment: Cytotoxicity against human SK-MEL-2 cells. It is filed as functional. The settings on record: read-out: ED50 (the source's name).

The term inhibition denotes the relative decrease from the control value, in per cent. Read a low inhibition as a weak effect. As to `C#C/C=C\CCCCCCCCCCCCC/C=C/C(O)CCCC/C=C\CCCCC#C[C@H](O)C#CCCCCCC/C=C/[C@H](O)C#C` (stereo not given in full), the figures for the inhibition in the experiment with Nucleic Acid [1] and in the experiment with Nucleic Acid [2] were 55% and 8%, respectively. The EC50 with SK-OV-3 amounted to 1.2 µg/mL (≈ 1.79 µM); in the experiment with A549, 4 µg/mL (≈ 5.96 µM); in the experiment on HCT-15, 1.4 µg/mL (≈ 2.09 µM); in the experiment with XF498, 3.5 µg/mL (≈ 5.22 µM); in the experiment on SK-MEL-2, 0.5 µg/mL (≈ 0.745 µM).
Take `C#C/C=C\CCCCCCCCCCCCCCC(O)/C=C/CCC/C=C\CCCCC#C[C@H](O)C#CCCCCCC/C=C/[C@H](O)C#C` (stereo not given in full): the inhibition was 55% in the experiment with Nucleic Acid [1] and 8% in the experiment on Nucleic Acid [2]. In addition, the EC50 in the experiment on SK-OV-3 is 1.2 µg/mL (≈ 1.79 µM); with A549 it was 4 µg/mL (≈ 5.96 µM); with HCT-15, 1.4 µg/mL (≈ 2.09 µM); in the experiment with XF498 it was 3.5 µg/mL (≈ 5.22 µM); in the experiment on SK-MEL-2, 0.5 µg/mL (≈ 0.745 µM).
`C#CCCCCCCCCCCCCCCCCC/C=C\CCCC/C=C\CCCCC#C[C@@H](O)C#CCCCCCCCC[C@@H](O)C#C` [PETROTETRAYNDIOL F]: the inhibition in the experiment with Nucleic Acid [1] was 48%; in the experiment with Nucleic Acid [2], 16%. The EC50 in the experiment with SK-OV-3 worked out at 3.8 µg/mL (≈ 5.65 µM); in the experiment on A549, 3.7 µg/mL (≈ 5.5 µM); with HCT-15, 3.4 µg/mL (≈ 5.05 µM); in the experiment with XF498 it was 4.3 µg/mL (≈ 6.39 µM); in the experiment with SK-MEL-2, 1.1 µg/mL (≈ 1.63 µM).
As for `C#C/C=C\CCCCCCCCCCCCCC/C=C\CCCCC(O)/C=C/CCCC#C[C@H](O)C#CCCCCCC/C=C/[C@H](O)C#C` (stereo not given in full), the results for the inhibition in the experiment on Nucleic Acid [1] and in the experiment with Nucleic Acid [2] were 36% and 9%, respectively. Besides, the EC50 came to 1.8 µg/mL (≈ 2.68 µM) in the experiment on SK-OV-3; 10 µg/mL (≈ 14.9 µM) in the experiment with A549; 4 µg/mL (≈ 5.96 µM) with HCT-15; 4.7 µg/mL (≈ 7 µM) in the experiment on XF498; 1.3 µg/mL (≈ 1.94 µM) in the experiment with SK-MEL-2.
`C#C/C=C\CCCCCCCCCCCCCCCC/C=C\CCCC/C=C\CCCCC#C[C@@H](O)C#CCCCCCC/C=C/[C@H](O)C#C`: the inhibition was found to be 38% with Nucleic Acid [1] and 21% in the experiment on Nucleic Acid [2]. In addition, the EC50 with SK-OV-3 came out at 5.1 µg/mL (≈ 7.47 µM); with A549, 5.2 µg/mL (≈ 7.61 µM); with HCT-15, 3.9 µg/mL (≈ 5.71 µM); with XF498, 5.8 µg/mL (≈ 8.49 µM); in the experiment on SK-MEL-2, 1.6 µg/mL (≈ 2.34 µM).

These data come from ChEMBL document CHEMBL1156395, “Cytotoxic polyacetylenic alcohols from the marine sponge Petrosia species” (2001).
